Measured values as given in PubChem BioAssay AID588627 (Johns Hopkins Ion Channel Center, 2011).
Among all 310,000 compounds or so, about 1,400 (0.45%) were called active.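 Rule for the calls: active = calcium response B-score plate-corrected fluorescence ratio at least 3 library SD, with starting fluorescence B-score inside 5 SD; inactive = the rest.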 This excerpt belongs to a sample that is enriched for actives.

Each compound was assayed against Mas-related G-protein coupled receptor member X1 (Homo sapiens) (UniProt Q96LB2) (assay: agonists of human MrgX1 receptor, primary screen, HEK293 cells, Fluo-4 calcium flux (AID 588627;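 for B-score: B-score of the peak-minus-trough calcium fluorescence change over baseline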)). Conditions: Fluo-4 calcium fluorescence, agonist mode, at 10 µM; active compounds read high.
Chain of Mas-related G-protein coupled receptor member X1 (Homo sapiens) (Q96LB2 whole entry, looked up): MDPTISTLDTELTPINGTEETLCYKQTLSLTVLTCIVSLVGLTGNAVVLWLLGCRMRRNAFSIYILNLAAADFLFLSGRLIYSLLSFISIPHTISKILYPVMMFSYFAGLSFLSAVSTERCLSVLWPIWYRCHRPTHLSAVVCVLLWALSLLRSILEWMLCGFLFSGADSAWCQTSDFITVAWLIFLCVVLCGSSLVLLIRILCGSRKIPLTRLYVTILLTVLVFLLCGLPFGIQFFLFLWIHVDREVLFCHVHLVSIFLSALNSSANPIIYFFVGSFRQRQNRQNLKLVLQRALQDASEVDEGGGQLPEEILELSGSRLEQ
Procedure, shortened: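 Material: HEK293 cells stably expressing human MrgX1 receptor | Quantity: 15,000 cells per well | Times: Cells plated overnight, dye loaded 0.5 h 37 °C, 0.5 h room temperature | Measured by: Kinetic Fluo-4 NW fluorescence of intracellular calcium | Control set: Positive and negative controls per plate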

| Compound | B-score |
| --- | --- |
| CCCCC(=O)N/N=C/c1c(O)n(CCC2=CCCCC2)c(=O)[nH]c1=O | inactive |
| CCCCC(=O)N/N=C/c1c(O)n(-c2ccccc2)c(=O)[nH]c1=O | inactive |
| Cc1cc(/C=C2/C(=O)NC(=O)N(Cc3ccco3)C2=O)c(C)n1-c1ccc(C(=O)O)cc1 | inactive |
| O=C1NC(=O)N(Cc2ccco2)C(=O)/C1=C\c1ccc(-c2ccc(F)cc2)o1 | 28.4 (active) |
| COc1ccc2c(c1)[C@]13CCCCC1C(C2)N(C)CC3 (stereo not given in full) | inactive |
| O=C1NC(=O)N(Cc2ccco2)C(=O)/C1=C\c1cccn1CCOc1ccccc1 | inactive |
| Cc1ccc2c(c1)=C/C(=C\c1c(O)[nH]c(=O)[nH]c1=O)C(=O)N=2 | inactive |
| CC1=C(C(=O)Nc2ccccc2)S(=O)(=O)CCO1 | inactive |
| CCCCC(=O)N/N=C/c1c(O)n(CC)c(=S)n(CC)c1=O | 66 (active) |
| CCN(N=Nc1nonc1OC)c1nonc1OC | inactive |
